Screens as filed in PubChem BioAssay.
Only some compounds are listed: those with a hit (about 9.6% of all), similar ones and a draw of the others.
APP transl inh = inhibitors of APP translation via 5'UTR reporter, primary screen, APP 5'UTR luciferase, SH-SY5Y cells; SH-SY5Y APP 5'UTR-luciferase reporter, luminescence; inhibition, % at 2 µM; 0.82% of 190,000 active; AID 1285, 2008;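 active = inhibition above a set limit, derived from the sample mean plus 3 SD, cut at about 45% in these data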
bCat nuc transl = modulators of beta-catenin nuclear translocation, primary screen, imaging, HeLa cells, immunofluorescence, high-content | nuclear translocation activity, % at 5 µM | 0.3% of 190,000 active | AID 1665, 2009;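 active = nuclear translocation activity above 50% at 5 µM, with a well cell count of 50 or more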;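 note: per-cell ratio of nuclear to cytoplasmic median beta-catenin stain intensity; plate controls were DMSO negative control for no effect and GSK-3 inhibitor IX positive control for full effect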
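Read-out: Nuclear/cytoplasmic beta-catenin signal ratio, % activation | Assay system: Human HeLa cell line | Times: 24 h compound exposure at 37°C, 5% CO2 | Signal: Fluorescence imaging of beta-catenin antibody stain plus DAPI | Dosing: 5 µM primary, 0.02–20 µM confirmation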
MT stabilizer = microtubule stabilizers in HeLa cells, primary screen, imaging, high-content imaging; HeLa tubulin immunostaining HCS, 24 h; share of cells brighter than vehicle mean+2SD; % tubulin-high responders, % at 10 µM; 0.83% of 200,000 active; AID 2205, 2009;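 active = plate Z-score above 3 for both tubulin-high and condensed-nucleus cell shares, with cell loss under 80%, at 10 µM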;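 note: anti alpha tubulin signal scored within the nucleus-defined area of each cell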
Ba/F3 V617F tox = reduced viability of JAK2V617F-dependent Ba/F3 cells, primary screen, JAK2V617F inhibitor project, cell-based, Ba/F3 EpoR-JAK2V617F, luminescence; ATP luminescence; inhibition, % at 5.6 µM; 1.1% of 220,000 active; AID 1446, 2008;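 active = inhibition above the campaign mean plus 3 SD over all tested compounds, cut at about 24% in these data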;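 note: cytokine-independent growth of Ba/F3 cells driven by EpoR plus mutant JAK2; 0% = DMSO-treated cells and 100% = JAK inhibitor I control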
BaF3 tox = parental Ba/F3 cell viability inhibition, counter-screen for JAK2V617F inhibitor project, murine pro-B, CellTiter-Glo luminescence. CellTiter-Glo ATP luminescence. inhibition, % at 5.6 µM. 1.1% of 220,000 active. AID 1486, 2009;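 active = inhibition above a per-campaign cutoff, the mean inhibition of all tested compounds plus 3 SD, cut at about 27% in these data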;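 note: 0% = DMSO wells and 100% = JAK Inhibitor I control wells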
Lmaj promast = Leishmania major promastigote growth inhibition, primary screen; Leishmania major promastigotes, resazurin fluorescence viability; inhibition, % at 10 µM; 9% of 200,000 active; AID 1063, 2008; in the data active = inhibition above about 50%;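 note: promastigotes grown with compound for 44 hours at 28 °C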
An asterisk follows results filed as active; nt = no result shown.

SMILES | APP transl inh | bCat nuc transl | MT stabilizer | Ba/F3 V617F tox | BaF3 tox | Lmaj promast
COc1ccc(-n2cnnc2SCC(=O)NC2CCS(=O)(=O)C2)cc1 (stereo not drawn) | 3 | -5 | 2 | -3 | 4 | -4
CCc1ccc(C(=O)Nc2cc(C)ccc2F)s1 | -40 | 2 | 6 | -3 | 4 | 3
N#C/C(=C\c1c(N2CCC(C(N)=O)CC2)nc2ccccn2c1=O)S(=O)(=O)c1ccc(Cl)cc1 | nt | 6 | nt | 5 | -2 | nt
O=C(CNc1cccc2ccccc12)N/N=C/C(Br)=C/c1ccccc1 | 7 | 0 | 48* | -2 | 3 | -2
O=C(OC(c1ccc(NS(=O)(=O)c2ccccc2)cc1)(C(F)(F)F)C(F)(F)F)c1ccccc1 | 21 | nt | 2 | 5 | 7 | 100*
COc1ccc2ccccc2c1CNC(=O)CC1C(=O)NCCN1CC(C)C (stereo not drawn) | -8 | -1 | 4 | -3 | 0 | 21
Cc1cc2c(cc1C)C(c1ccsc1)CC(=O)N2 (stereo not drawn) | 2 | 3 | 4 | 4 | 9 | 8
CC1(C)CC(=O)C2=C(C1)N(CC1CCCO1)C(=O)NC2(C(F)(F)F)C(F)(F)F (stereo not drawn) | 7 | 0 | 4 | -2 | 38* | -6
O=C(CSc1nnnn1C1CCCC1)NCCc1ccccc1 | nt | 1 | nt | 0 | -2 | nt
COc1ccc(S(=O)(=O)N(CCCN2CCOCC2)Cc2cccc3ccccc23)cc1 | 4 | nt | 1 | -2 | 3 | 99*
CC(C)c1ccccc1NC(=S)NCc1ccccc1F | 16 | -1 | 3 | -2 | 6 | 20
C=CCN(CC(=O)O)S(=O)(=O)c1ccccc1C(F)(F)F | 10 | 2 | 4 | 0 | 6 | -6
CC(C)(C)NC(=O)CSc1nnc(NC(=O)c2ccccc2Cl)s1 | 46* | -1 | 5 | -4 | 0 | -4
Cn1c(N)c(C(=O)COC(=O)C2(c3ccc(F)cc3)CCCC2)c(=O)n(C)c1=O | -19 | 0 | 3 | 1 | -1 | 0
CCc1ccccc1NC(=O)c1ccccc1Sc1ccc([N+](=O)[O-])cc1Cl | 0 | 1 | 1 | -2 | 3 | 97*
CCCC(=O)Nc1cnc(NC(=O)c2cccc(F)c2)cc1C | -173 | 0 | 3 | -2 | 0 | -6
O=C(NC1CCCC1)C(c1cccnc1)N(CCc1ccccc1)C(=O)c1ccco1 (stereo not drawn) | 1 | 0 | 3 | -3 | 8 | 13
Cc1ccc(NC(=O)Cc2nnc(SCC(=O)c3ccc(Br)cc3)n2C)cc1 | 15 | nt | 2 | 0 | 11 | 11
CC(C)NCc1cc(Br)ccc1OCc1ccccc1 | 3 | -4 | 4 | 0 | 5 | 43
Cn1cc(CC(=O)N2CCN(c3ccc(Cl)cc3)CC2)c2ccccc21 | 0 | -1 | 2 | -3 | 4 | 65*
Cc1cc(Oc2nc3c(C)cccn3c(=O)c2/C=C(\C#N)S(=O)(=O)c2ccccc2)ccc1Cl | -8 | 2 | 3 | -1 | 5 | 54*
Cc1noc(NC(=O)c2cccc(Cl)c2Cl)c1C#N | 14 | 1 | 3 | 2 | 10 | -4
COc1ccc(CNC(=O)Cn2cncn2)cc1OC | -3 | -1 | 4 | 1 | 2 | -8
O=C1C2CCCCC2C(=O)N1c1ccc(NC2CCCCC2)c([N+](=O)[O-])c1 (stereo not drawn) | -5 | 0 | 2 | -5 | 2 | 52*
O=C(COC(=O)Cc1ccccc1[N+](=O)[O-])NCc1ccc(F)cc1 | -1 | -2 | 6 | 3 | 1 | -5
SMILES | APP transl inh | bCat nuc transl | MT stabilizer | Ba/F3 V617F tox | BaF3 tox | Lmaj promast
CN(c1ccccc1)S(=O)(=O)c1cccc(NC(=O)CSc2ncc(C(F)(F)F)cc2Cl)c1 | 3 | 1 | 2 | 0 | 4 | -7
FC(F)Sc1ccc(-n2c(-c3ccc(Cl)cc3)c[n+]3c2CCC3)cc1 | 2 | 2 | 1 | 24* | 44* | 25
O=C(NCC1CCCO1)c1nc2c(nnn2Cc2ccccc2Cl)c(=O)[nH]1 (stereo not drawn) | 5 | -1 | 2 | 3 | 3 | -1
Cc1ccc2nc(NC(=O)C3CCCN3C(=O)OC(C)(C)C)sc2c1 (stereo not drawn) | -3 | -2 | 2 | 0 | 4 | 24
Fc1cccc(NC(=S)NCc2ccccn2)c1 | -25 | -1 | 2 | 3 | 5 | 63*
O=C1/C(=C/c2ccc(N3CCOCC3)o2)SC(=Nc2ccccc2)N1CCc1c[nH]c2ccccc12 | 19 | 0 | 6 | 19 | 0 | 100*
COCCSc1ccccc1C(=O)N1CCCC(C)C1 (stereo not drawn) | -3 | 1 | 3 | 2 | 6 | 0
CCC(CC)c1nnc(NC(=O)c2ccc3ccccc3n2)s1 | -96 | 1 | 4 | -3 | 4 | 78*
O=C1CC(/C=C/c2ccncc2)=Nc2ccccc2N1 | 1 | 5 | 7 | -1 | 0 | 65*
CCC(=O)Nc1ccc(N2CCN(Cc3ccccc3F)CC2)cc1 | 3 | -1 | 4 | -4 | 6 | -3
COc1cc(OC)c(C2=NOC(C(=O)NCc3cccs3)C2)cc1Cl (stereo not drawn) | 21 | 24 | 19* | 6 | 19 | -1
CN1CCN(C(=S)Nc2ccccc2Cl)CC1 | 18 | -2 | 2 | -2 | 2 | -1
CCN(CC)c1ccc(/C=N/NC(=O)CNC(=O)c2ccccn2)cc1 | 10 | nt | 1 | 4 | 9 | 0
CC(C)C(O)(C#CCN1CCCCCC1)c1ccccc1 (stereo not drawn) | 5 | 1 | 1 | -5 | 4 | 83*
CC(=O)Nc1ccc(-c2nnc(SCc3c(C)cc(C)cc3C)n2C)cc1 | nt | nt | 2 | 1 | 6 | 76*
CCc1c(C)nc(N)n2c(SCC(=O)N3CCCC(C)C3)nnc12 (stereo not drawn) | -1 | -2 | 5 | 3 | 7 | -4
COc1ccccc1OCCNC1CCCC1 | 1 | nt | 2 | -1 | 8 | -3
CCOc1ccc(NC(=O)CN(c2cccc(C(F)(F)F)c2)S(C)(=O)=O)cc1 | -13 | nt | 2 | 4 | 5 | 38
COC(=O)c1ccc(NC(=O)C(=O)N2CCN(C(=S)NCCc3ccccc3)CC2)cc1 | -14 | -1 | 2 | 3 | 11 | 72*
CC(C)(C)c1ccc(C(=O)c2c[nH]c(C(=O)NCCc3ccccn3)c2)cc1 | -11 | 2 | 2 | -6 | 2 | -4
COC(=O)/C=C/c1ccccc1S(=O)(=O)N(Cc1ccccc1)Cc1ccco1 | nt | 74* | nt | nt | nt | nt
Cc1ccc(C)c(NS(=O)(=O)c2cc(C(=O)Nc3cccc(N(C)S(C)(=O)=O)c3)ccc2C)c1 | 6 | -1 | 3 | 3 | 3 | 90*
